Tests used:
[1] = folding enthalpy; higher = less favourable; fluorescence melt of hairpins on a sequencing array, two-state fit; conditions: sodium 0.088 M
Method in brief: (§1)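 Bootstrapped two-state fits yielded melting temperature and folding enthalpy for library hairpins. Cy3 fluorescence, with annealed Cy3 and quencher oligos, was imaged on a sequenced MiSeq flow cell in 50 mM Na-HEPES pH 8.0, 25 mM NaCl in 2.5 °C steps up to 60 °C, and normalised to pre-quench Cy3 and to control constructs. Four replicates were combined by inverse variance, and fitted temperatures were raised by 9.35 °C to match UV melts.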

[2] = melting temperature; fluorescence melt of hairpins on a sequencing array, two-state fit, raised by 9.35 °C to match UV melts; conditions: sodium 0.088 M
Method in brief: as §1

Row | Sequence | folding enthalpy [1] | Tm [2]
1 | GCTGGTGGAAACACTAGC (((.(((....))).))) | -40.8 kcal/mol | 51.3 °C
2 | GCTGGTGGAAACATCGGC ((.(.((....)).).)) | -30.4 kcal/mol | 43 °C
3 | GCTGTACGAAAGTAAAGC (((.(((....))).))) | -30.2 kcal/mol | 49.6 °C
4 | GCTGTACGAAAGTATAGC (((.(((....))).))) | -39.6 kcal/mol | 54 °C
5 | GCTGTCCGAAAGGAGAGC (((.(((....))).))) | -34 kcal/mol | 57 °C
6 | GCTGTCCGAAAGGATAGC (((.(((....))).))) | -39.6 kcal/mol | 59.3 °C
7 | GCTGTCGAAAGACACAGC ((((((....)))..))) | -14.7 kcal/mol | 48.3 °C
8 | GCTGTCGAAAGACAGAGC ((((((....)))..))) | -13.6 kcal/mol | 54.8 °C
9 | GCTGTCGAAAGACTGAGC ((((((....)))..))) | -18.5 kcal/mol | 43 °C
10 | GCTGTCGGAAACGACAAC (.(((((....))))).) | -12.9 kcal/mol | 40.9 °C
11 | GCTGTCGGAAACGATAGC (((.(((....))).))) | -57.3 kcal/mol | 53.4 °C
12 | GCTGTCGGAAACGGTAGC (((..((....))..))) | -28.9 kcal/mol | 41.8 °C
13 | GCTGTCTCGAAAGAGAGC (((..(((....)))))) | -15.5 kcal/mol | 38.3 °C
14 | GCTGTGAAAACAGC (((((....))))) | -30.2 kcal/mol | 63.3 °C
15 | GCTGTGACGAAAGTCAGC (((..(((....)))))) | -15.1 kcal/mol | 47 °C
16 | GCTGTGCGAAAGCAACGC ((..(((....)))..)) | -13.7 kcal/mol | 49.9 °C
17 | GCTGTGCGAAAGCAGCGC ((..(((....)))..)) | -21 kcal/mol | 57.1 °C
18 | GCTGTGCGAAAGCAGGGC ((..(((....)))..)) | -21.1 kcal/mol | 50.3 °C
19 | GCTGTGCGAAAGCCCAGC ((((.((....)).)))) | -28.1 kcal/mol | 61.8 °C

Row | Sequence | folding enthalpy [1] | Tm [2]
20 | GCTGTGCGAAAGCCCCGC ((.(.((....)).).)) | -12.5 kcal/mol | 31.1 °C
21 | GCTGTGCGAAAGCGTAGC (((..((....))..))) | -17.6 kcal/mol | 49.5 °C
22 | GCTGTGCGAAAGCTCAGC ((((.((....)).)))) | -36.8 kcal/mol | 68 °C
23 | GCTGTGCGAAAGCTCTGC ((.(.((....)).).)) | -22.1 kcal/mol | 44.6 °C
24 | GCTGTGCGAAAGCTTAGC (((..((....))..))) | -22.5 kcal/mol | 41.9 °C
25 | GCTGTGGGAAACTACAGC (((((.(....).))))) | -41.4 kcal/mol | 53.1 °C
26 | GCTGTTACGAAAGTAAGC (((..(((....)))))) | -21.1 kcal/mol | 37.8 °C
27 | GCTGTTCGAAAGAAAGC (((.(((....)))))) | -15.6 kcal/mol | 36.7 °C
28 | GCTGTTGGAAACAACAGC (((((((....))))))) | -44.5 kcal/mol | 67.1 °C
29 | GCTGTTGGAAACGATAGC (((.(.(....).).))) | -20.9 kcal/mol | 32 °C
30 | GCTGTTTCGAAAGAAAGC (((..(((....)))))) | -15.7 kcal/mol | 27.6 °C
31 | GCTTAAGGAAACTTAAGC (((((((....))))))) | -39.6 kcal/mol | 53.2 °C
32 | GCTTAATCGAAAGATAGC (((..(((....)))))) | -16.4 kcal/mol | 30.8 °C
33 | GCTTACCGAAAGGTTAGC (((.(((....))).))) | -35 kcal/mol | 52.8 °C
34 | GCTTACGAAAGTAACAGC ((((((....)))..))) | -16.2 kcal/mol | 37 °C
35 | GCTTACGAAAGTAAGAGC ((((((....)))..))) | -18.5 kcal/mol | 45.4 °C
36 | GCTTACGAAAGTAATAGC ((((((....)))..))) | -17.8 kcal/mol | 38.6 °C
37 | GCTTACGAAAGTACAGC ((((((....))).))) | -23.4 kcal/mol | 41.4 °C
